Data set [1] has as its target Coagulation factor IX (Homo sapiens, UniProt P00740). Kind of data set: Binding affinity against human Coagulation factor IX.
Data set [2] deals with T1, Coagulation factor X (Homo sapiens, UniProt P00742). Put plainly: Binding affinity against human Coagulation factor Xa.
Target sequence in this assay (P00742 41-179 limits assumed): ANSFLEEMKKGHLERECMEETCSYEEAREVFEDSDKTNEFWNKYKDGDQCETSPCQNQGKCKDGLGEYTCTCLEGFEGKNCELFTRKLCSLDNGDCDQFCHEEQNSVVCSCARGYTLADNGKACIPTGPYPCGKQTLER
Target sequence in this assay (P00742 235-488 limits assumed): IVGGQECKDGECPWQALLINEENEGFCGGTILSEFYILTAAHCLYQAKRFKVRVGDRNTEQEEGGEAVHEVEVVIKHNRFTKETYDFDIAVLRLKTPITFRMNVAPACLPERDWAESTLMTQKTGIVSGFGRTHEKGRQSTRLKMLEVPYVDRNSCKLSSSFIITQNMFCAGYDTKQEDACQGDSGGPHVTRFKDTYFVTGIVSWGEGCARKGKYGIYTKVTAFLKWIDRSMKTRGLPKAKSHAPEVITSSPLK
For data set [3], the target named is Serine protease 1 (Homo sapiens, UniProt P07477). Put plainly: Binding affinity determined against human trypsin.
Data set [4] deals with Urokinase-type plasminogen activator (Homo sapiens, UniProt P00749). Put plainly: Binding affinity determined against human urokinase.
For data set [5], the target named is Prothrombin (Homo sapiens, UniProt P00734). Put plainly: Binding affinity against human thrombin.
The test system of data set [6] is Caco-2. Kind of data set: Apparent cell permeability in Caco-2 cell line. To be noted: Homo sapiens. Type of data set: functional, cell-based.
Data set [7] concerns the target Chymotrypsinogen B (Homo sapiens, UniProt P17538). Kind of data set: Binding affinity determined against human Chymotrypsin. An outline of the steps: (§1)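 Absorbance at 405 nm followed for 30 min. Percent activity taken from rates against no-inhibitor controls, then converted to Ki using Km and substrate concentration. Run in duplicate alongside internal standards.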

Data set [8] has as its target Vitamin K-dependent protein C (Homo sapiens, UniProt P04070). Kind of data set: Binding affinity determined against human activated protein C. An outline of the steps: as §1
A short description of data set [9]: Oral bioavailability in dogs at 0.2 mg/kg (n=2). Type of data set: ADME, organism-based, Canis lupus familiaris. To be noted: dog, in vivo. An outline of the steps: (§2)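 Dog pharmacokinetics with compounds given as TFA salts in an N-in-1 (cassette) format, at 0.4 mg/kg intravenously and 0.2 mg/kg orally.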
For data set [10], the target named is T2, Coagulation factor VII (Homo sapiens, UniProt P08709).
T2 sequence (P08709 whole entry): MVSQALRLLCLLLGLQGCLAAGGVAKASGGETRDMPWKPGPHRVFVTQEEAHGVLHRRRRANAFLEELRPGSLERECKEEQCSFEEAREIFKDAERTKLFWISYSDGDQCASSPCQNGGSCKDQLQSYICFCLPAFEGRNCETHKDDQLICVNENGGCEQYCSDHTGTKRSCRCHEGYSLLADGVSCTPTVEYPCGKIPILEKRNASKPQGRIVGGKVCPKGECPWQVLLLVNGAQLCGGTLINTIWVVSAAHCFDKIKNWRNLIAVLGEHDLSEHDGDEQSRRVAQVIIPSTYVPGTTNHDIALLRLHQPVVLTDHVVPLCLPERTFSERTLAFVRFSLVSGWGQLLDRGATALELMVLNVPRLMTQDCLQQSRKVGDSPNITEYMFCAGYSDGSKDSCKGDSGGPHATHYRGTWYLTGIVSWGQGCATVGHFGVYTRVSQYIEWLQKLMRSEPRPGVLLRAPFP
Put plainly: Binding affinity against human Coagulation factor VII.

Data set [11] is described as follows: Activated partial thromboplastin time was determined in human plasma. Type of data set: functional. In a few lines:
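Pooled human plasma obtained by centrifugation at 2000g for 10 min, kept on ice. Inhibitor taken from a 10 mM DMSO stock, diluted in plasma, held on ice. Five to seven concentrations, each in duplicate. Alexin aPTT reagent added after plasma warmed 1 min at 37 °C. Clotting time compared with control plasma; the concentration doubling aPTT is reported.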

The nature of data set [12]: Binding affinity of compound was determined against rabbit plasma protein. The format is ADME, cell-free, Oryctolagus cuniculus. An outline of the steps:
(§3)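 Human or rabbit plasma protein binding determined by equilibrium dialysis.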

Data set [13] in a line: Binding affinity against human plasma protein was determined. The format is ADME, cell-free. In a few lines: as §3
Data set [14] can be described thus: Half life in dogs upon 0.4 mg/kg intravenous administration. Type of data set: ADME, organism-based, Canis lupus familiaris. Also on record: dose 0.4 mg/kg, route intravenous. To be noted: dog, in vivo. An outline of the steps:
(§4)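 Dogs dosed with the compounds as TFA salts in an N-in-1 (cassette) format, 0.4 mg/kg intravenously and 0.2 mg/kg orally.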

In data set [15] the target is Coagulation factor XI (Homo sapiens, UniProt P03951). Put plainly: Binding affinity determined against coagulation factor XI. An outline of the steps: as §1
A short description of data set [16]: Steady state volume of distribution in dogs upon 0.4 mg/kg intravenous administration. Also noted: dose 0.4 mg/kg, route intravenous. To be noted: dog, in vivo, read-out: Vdss. The format is ADME, organism-based, Canis lupus familiaris. An outline of the steps: as §4
A short description of data set [17]: Oral bioavailability of compound was determined in dogs upon 0.2 mg/kg administration. The format is ADME, organism-based, Canis lupus familiaris. To be noted: dog, in vivo. In a few lines: as §4
The species named for data set [18] is Oryctolagus cuniculus.
For data set [19], the system named is Caco-2. Kind of data set: Apparent permeability in Caco-2 (human carcinoma) cells.
The nature of data set [20]: Binding affinity of compound was determined against human plasma protein. Type of data set: ADME, cell-free. In a few lines:
as §3

Data set [21] is described as follows: Steady state volume of distribution in dogs at 0.4 mg/kg intravenous administration. Type of data set: ADME, organism-based, Canis lupus familiaris. Also on record: dose 0.4 mg/kg, route intravenous. To be noted: dog, in vivo, read-out: Vdss. In a few lines:
as §2

A short description of data set [22]: Clearance in dogs at 0.4 mg/kg intravenous administration. The format is ADME, organism-based, Canis lupus familiaris. Also on record: dose 0.4 mg/kg, route intravenous. To be noted: dog, in vivo. In a few lines:
as §2

Data set [23] can be described thus: Oral bioavailability of compound was determined in dogs upon administration of 0.2 mg/kg. The format is ADME, organism-based, Canis lupus familiaris. To be noted: dog, in vivo. An outline of the steps: as §2
Data set [24] in a line: Half life period in dogs at 0.4 mg/kg intravenous administration. To be noted: dog, in vivo. Also on record: dose 0.4 mg/kg, route intravenous. The format is ADME, organism-based, Canis lupus familiaris. In a few lines:
as §2

For data set [25], the target named is T1, Coagulation factor X. Put plainly: Binding affinity against blood clotting factor X.
Target sequence in this assay (P00742 whole entry, looked up): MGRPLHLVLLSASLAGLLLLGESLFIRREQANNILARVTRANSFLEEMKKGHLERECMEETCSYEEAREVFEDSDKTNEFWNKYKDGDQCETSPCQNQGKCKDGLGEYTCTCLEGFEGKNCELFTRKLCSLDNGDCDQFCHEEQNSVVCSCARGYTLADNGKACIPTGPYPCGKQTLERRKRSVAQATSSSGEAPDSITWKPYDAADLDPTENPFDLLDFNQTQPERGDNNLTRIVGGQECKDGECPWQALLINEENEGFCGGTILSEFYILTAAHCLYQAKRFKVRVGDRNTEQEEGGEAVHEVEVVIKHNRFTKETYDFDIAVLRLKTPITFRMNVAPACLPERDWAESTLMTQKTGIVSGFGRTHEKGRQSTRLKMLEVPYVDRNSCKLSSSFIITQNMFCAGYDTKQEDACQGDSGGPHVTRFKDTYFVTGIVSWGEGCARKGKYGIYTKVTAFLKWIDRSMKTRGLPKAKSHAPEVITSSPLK

Where only a bound is given, the exact number is not on record here.

Serine protease 1, sequence (P07477 whole entry): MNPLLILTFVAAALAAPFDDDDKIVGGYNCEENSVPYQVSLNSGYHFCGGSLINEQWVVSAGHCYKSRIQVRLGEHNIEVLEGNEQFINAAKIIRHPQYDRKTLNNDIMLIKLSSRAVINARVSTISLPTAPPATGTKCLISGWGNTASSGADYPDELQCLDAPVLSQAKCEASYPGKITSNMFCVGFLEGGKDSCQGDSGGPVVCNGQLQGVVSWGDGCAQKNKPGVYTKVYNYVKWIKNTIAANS
Vitamin K-dependent protein C, sequence (P04070 43-197 limits assumed): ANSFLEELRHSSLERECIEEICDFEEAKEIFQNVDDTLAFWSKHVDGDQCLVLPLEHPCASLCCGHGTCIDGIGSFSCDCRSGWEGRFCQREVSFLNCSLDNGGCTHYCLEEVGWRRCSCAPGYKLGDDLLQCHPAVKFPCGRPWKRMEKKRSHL
Vitamin K-dependent protein C, sequence (P04070 212-461 limits assumed): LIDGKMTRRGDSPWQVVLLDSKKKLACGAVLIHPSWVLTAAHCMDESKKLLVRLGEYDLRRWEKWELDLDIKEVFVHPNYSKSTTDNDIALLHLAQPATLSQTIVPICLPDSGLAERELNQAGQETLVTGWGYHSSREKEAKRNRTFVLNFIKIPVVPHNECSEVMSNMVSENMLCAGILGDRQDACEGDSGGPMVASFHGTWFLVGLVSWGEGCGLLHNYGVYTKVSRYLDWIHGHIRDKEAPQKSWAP
Chymotrypsinogen B, sequence (P17538 34-164 limits assumed, other chains not shown): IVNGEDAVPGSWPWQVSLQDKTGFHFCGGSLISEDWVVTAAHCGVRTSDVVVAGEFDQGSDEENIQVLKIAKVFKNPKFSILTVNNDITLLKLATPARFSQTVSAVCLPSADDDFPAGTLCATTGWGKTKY
Chymotrypsinogen B, sequence (P17538 167-263 limits assumed, other chains not shown): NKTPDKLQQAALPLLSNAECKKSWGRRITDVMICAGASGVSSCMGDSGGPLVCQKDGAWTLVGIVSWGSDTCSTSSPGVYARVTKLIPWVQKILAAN
Coagulation factor XI, sequence (P03951 19-387 limits assumed): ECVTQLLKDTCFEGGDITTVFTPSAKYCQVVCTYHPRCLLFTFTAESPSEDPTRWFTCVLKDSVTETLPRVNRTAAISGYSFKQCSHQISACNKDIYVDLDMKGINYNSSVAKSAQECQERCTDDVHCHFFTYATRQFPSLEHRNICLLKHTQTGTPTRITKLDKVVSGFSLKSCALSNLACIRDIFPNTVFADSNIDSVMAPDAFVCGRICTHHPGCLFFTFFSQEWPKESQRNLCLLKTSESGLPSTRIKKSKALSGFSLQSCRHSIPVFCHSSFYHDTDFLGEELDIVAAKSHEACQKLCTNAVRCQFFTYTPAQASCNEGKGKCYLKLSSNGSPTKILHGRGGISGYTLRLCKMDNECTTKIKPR
Coagulation factor XI, sequence (P03951 388-625 limits assumed): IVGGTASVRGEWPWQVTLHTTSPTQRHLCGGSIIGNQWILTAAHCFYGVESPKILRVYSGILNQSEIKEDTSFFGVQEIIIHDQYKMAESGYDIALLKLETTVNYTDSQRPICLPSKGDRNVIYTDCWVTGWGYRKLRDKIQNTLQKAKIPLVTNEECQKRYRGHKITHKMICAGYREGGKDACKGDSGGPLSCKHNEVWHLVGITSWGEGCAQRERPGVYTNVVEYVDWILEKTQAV
Coagulation factor IX, sequence (P00740 47-191 limits assumed): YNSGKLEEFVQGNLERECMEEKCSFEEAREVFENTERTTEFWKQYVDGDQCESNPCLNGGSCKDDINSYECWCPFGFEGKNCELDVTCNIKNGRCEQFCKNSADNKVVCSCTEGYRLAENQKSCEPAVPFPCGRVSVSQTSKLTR
Coagulation factor IX, sequence (P00740 227-461 limits assumed): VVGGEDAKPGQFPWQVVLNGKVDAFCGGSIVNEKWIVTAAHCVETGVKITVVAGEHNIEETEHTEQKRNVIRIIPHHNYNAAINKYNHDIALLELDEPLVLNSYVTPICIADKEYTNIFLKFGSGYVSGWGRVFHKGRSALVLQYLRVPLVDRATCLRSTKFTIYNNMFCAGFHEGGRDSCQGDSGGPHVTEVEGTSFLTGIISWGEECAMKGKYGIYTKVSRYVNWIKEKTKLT

With `CS(=O)(=O)c1ccccc1-c1ccc(NC(=O)c2cc(C(F)(F)F)nn2-c2ccc3onc(N)c3c2)c(F)c1`, the Ki in data set [1] was 3500 nM; in data set [2], 0.09 nM; in data set [3] it was > 5200 nM; in [4], 16000 nM; in [5], 6300 nM; in [7], 2300 nM. The Ki is 28000 nM in data set [8] and > 15000 nM in [10]. Moreover, the Permeability in data set [6] is < 0.1 ×10⁻⁶ cm/s. Also, the bioavailability in data set [9] was 2%.

For `Nc1noc2ccc(-n3nc(C(F)(F)F)cc3C(=O)Nc3ccc(-c4ccncc4S(N)(=O)=O)cc3F)cc12`, the inhibition constant (Ki) in [2] is 0.1 nM; in [3] it was > 4200 nM; in data set [5], 740 nM. Also, the “concentration doubling aPTT” value in data set [11] turned out to be 15.5 µM. Besides, the Permeability in data set [6] came to 0.54 ×10⁻⁶ cm/s.

In the case of `CC(C)c1nccn1-c1ccc(NC(=O)c2cc(C(F)(F)F)nn2-c2ccc3onc(N)c3c2)c(F)c1`, the Ki in data set [2] came to 1.6 nM.

As to `Cc1nccn1-c1ccc(NC(=O)c2cc(C(F)(F)F)nn2-c2ccc3onc(N)c3c2)c(C#N)c1`, the inhibition constant Ki in data set [2] was 0.52 nM. The Permeability in [6] is < 0.1 ×10⁻⁶ cm/s.

Take `CN(C)Cc1nccn1-c1ccc(NC(=O)c2cc(C(F)(F)F)nn2-c2ccc3onc(N)c3c2)c(F)c1.Cl` [RAZAXABAN HYDROCHLORIDE]: the Binding in [12] stood at 93.4%; in data set [13], 90.5%. Further, in data set [14], the half-life is 3.4 h. Further, the Ki in [8] was 19700 nM; in [15], > 12000 nM. Besides, in data set [16], the Vd turned out to be 5.3 L/kg. Moreover, the bioavailability in data set [17] is 84%. Besides, in data set [18], the ID50 was 1.6 µmol/kg/h. Further, in data set [19], the Permeability stood at 5.56 ×10⁻⁶ cm/s.

With `NCc1nccn1-c1ccc(NC(=O)c2cc(C(F)(F)F)nn2-c2ccc3onc(N)c3c2)c(F)c1`, the results for the inhibitory constant (Ki) in data set [2] and in [5] were 3 nM and 3500 nM, respectively.

Turning to `Nc1noc2ccc(-n3nc(C(F)(F)F)cc3C(=O)Nc3ccc(N4CCOCC4)cc3F)cc12`, the inhibition constant Ki in data set [2] is 6.3 nM; in [3] it was > 5200 nM; in data set [5], 20000 nM.

For the compound `Nc1noc2ccc(-n3nc(C(F)(F)F)cc3C(=O)Nc3ccc(-c4ccccc4S(N)(=O)=O)cc3F)cc12`, the Ki in data set [2] is 0.16 nM; in [3], > 1600 nM; in data set [5] it was 2300 nM. Moreover, in data set [6], the Permeability is < 0.1 ×10⁻⁶ cm/s.

Turning to `CS(=O)(=O)c1ccccc1-c1ccc(NC(=O)c2cc(C(F)(F)F)nn2-c2cccc(CN)c2)c(F)c1`, the Ki in data set [4] and in [7] was > 17000 nM each time. Further, the ID50 in data set [18] worked out at 1.1 µmol/kg/h.

As for `Cc1nccn1-c1ccc(NC(=O)c2cc(C(F)(F)F)nn2-c2ccc3onc(N)c3c2)c(F)c1`, the affinity in data set [2], expressed as Ki, was 0.7 nM. Also, the Binding in [20] was found to be 98%. In data set [11], the “concentration doubling aPTT” value came out at 24.4 µM. For the same compound, in [6], the Permeability is 7.41 ×10⁻⁶ cm/s.

Regarding `CNCc1nccn1-c1ccc(NC(=O)c2cc(C(F)(F)F)nn2-c2ccc3onc(N)c3c2)c(F)c1`, the Vd in [21] amounted to 4.6 L/kg. The Ki in data set [2] stood at 0.17 nM; in data set [5] it was 1700 nM; in data set [25], 0.17 nM. The Binding in data set [20] is 85.6%. Also, in [11], the “concentration doubling aPTT” value came to 5.9 µM. In addition, the Permeability in data set [6] came to 0.2 ×10⁻⁶ cm/s. In addition, the clearance in data set [22] is 18.3 mL/min/kg. For the same compound, in data set [23], the bioavailability stood at 27%. In [24], this compound gave a half-life of 3.7 h.

For `Cc1nccn1-c1ccc(NC(=O)c2cc(C(F)(F)F)nn2-c2ccc3onc(N)c3c2)cc1`, the Ki is 0.6 nM in [2] and 1100 nM in data set [5]. Besides, in [6], the Permeability stood at 0.82 ×10⁻⁶ cm/s.

As for `Cn1ccnc1-c1ccc(NC(=O)c2cc(C(F)(F)F)nn2-c2ccc3onc(N)c3c2)c(F)c1`, the inhibition constant Ki in data set [2] is 0.51 nM; in [3], > 2500 nM; in data set [5] it was 34 nM. The “concentration doubling aPTT” value in [11] is 9.4 µM. Further, the Permeability in [6] was determined as 4.69 ×10⁻⁶ cm/s.

For the compound `COc1cc(-n2ccnc2C)ccc1NC(=O)c1cc(C(F)(F)F)nn1-c1ccc2onc(N)c2c1`, the values for the Ki in data set [2] and in data set [5] were 2.8 nM and 200 nM, respectively.

`Nc1noc2ccc(-n3nc(C(F)(F)F)cc3C(=O)Nc3ccc(-n4ccnc4CO)cc3F)cc12`: the Ki in [2] was determined as 1 nM; in data set [5] it was 1700 nM. The Permeability in [6] worked out at 0.1 ×10⁻⁶ cm/s.

For `Nc1noc2ccc(-n3nc(C(F)(F)F)cc3C(=O)Nc3ccc(-n4ccnc4CN4CCCC4)cc3F)cc12`, the figures for the Ki in data set [2] and in data set [5] were 0.37 nM and 600 nM, respectively. Moreover, the Permeability in [6] was 23 ×10⁻⁶ cm/s.

In data set [2], `CCc1nccn1-c1ccc(NC(=O)c2cc(C(F)(F)F)nn2-c2ccc3onc(N)c3c2)c(F)c1` gave an inhibitory constant (Ki) of 0.73 nM. The compound also had a Binding in [20] of 95%. Besides, in data set [11], the “concentration doubling aPTT” value is 14.3 µM. The Permeability in data set [6] amounted to 3.32 ×10⁻⁶ cm/s.

With `Cc1nccn1-c1ccc(NC(=O)c2cc(C(F)(F)F)nn2-c2ccc3onc(N)c3c2)c(C(N)=O)c1`, the Ki in data set [2] is 7.7 nM; in [5], > 21000 nM.

`Cc1nccn1-c1ccc(NC(=O)c2cc(C(F)(F)F)nn2-c2ccc3onc(N)c3c2)c(-n2ccnc2C)c1`: the Ki came to 1.6 nM in data set [2] and 800 nM in data set [5].

Turning to `Nc1noc2ccc(-n3nc(C(F)(F)F)cc3C(=O)Nc3ccc(C(=O)N4CCCC4)cc3F)cc12`, the inhibition constant Ki in data set [2] was 0.92 nM; in data set [3], > 5200 nM; in [5], 8000 nM. Moreover, in data set [11], the “concentration doubling aPTT” value came to 13.8 µM. Further, in [6], the Permeability is 24.9 ×10⁻⁶ cm/s.

For the origin of these results see ChEMBL document CHEMBL1145195 (J Med Chem, 2005).
